Here are results for five molecules from publication PMC12257578 (Drug Development Research, 2025).

Each structure is given as a SMILES string. Read-outs that look alike come from different tables or passages of the source.

Series [1] is described as follows: General cytotoxicity, resazurin assay in Vero cells. The class given is cell-based. As to conditions: African green monkey. The method in brief: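 Vero cells at 60,000 cells/mL were pre-incubated 24 h, then treated with a two-fold dilution series starting from 100 μM test compound for 72 h. […] Emetine served as control.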
(The colour change of resazurin is a common sign of viable cells or microbes.)

The nature of series [2]: Animal cytotoxicity, CCK-8 assay in MDBK cells. Type of series: cell-based, bovine. As to conditions: bovine. The gist of the method:
(§1)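 MDBK bovine kidney cells at 10 000 cells/mL were exposed to two-fold serial dilutions of test compound for 72 h at 37°C, 5% CO2, humidified. CCK-8 reagent was then added, followed by a further 4 h incubation. Absorbance was read and CC50 derived, reported as mean ± SD of three biological replicates.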
(Tetrazolium assays rely on reduction of a dye to a coloured formazan, in cell work by metabolically active cells.)

Series [3] has as its system Trypanosoma brucei brucei GUTat3.1. The experiment in a line: Antitrypanosomal Cell-TiterGlo assay, T.b. brucei. The class given is cell-based. As to conditions: read-out: Antitrypomastigote activity IC50 ± SD. The method in brief: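 Blood-stage T. b. brucei GUTat3.1 at 2500 cells/mL was first screened at 0.25 and 25 µg/mL. […] Plates ran 72 h, then CellTiter-Glo was added, shaken 2 min and held 10 min at room temperature for lysis. IC50 came from bioluminescence, mean ± SD of three biological replicates.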

In series [4] the test system is Madin‐Darby bovine kidney (MDBK) cell line. The experiment in a line: Animal cytotoxicity, CCK-8 assay in MDBK cells. As to conditions: read-out: Cytotoxicity CC50 ± SD MDBK, 72 h. The class given is cell-based. The method in brief:
as §1

Series [5] concerns T. brucei gambiense strain IL1922. The experiment in a line: Antitrypanosomal Cell-TiterGlo assay, T.b. gambiense. Type of series: cell-based, Trypanosoma brucei gambiense. As to conditions: read-out: Antitrypomastigote activity IC50 ± SD; Tbg IL1922, 72 h.
For series [6], the system named is T. congolense strain IL3000. The experiment in a line: Antitrypanosomal Cell-TiterGlo assay, T. congolense. The class given is cell-based, Trypanosoma congolense. As to conditions: read-out: Antitrypomastigote activity IC50 ± SD.
In series [7] the test system is T. equiperdum strain IVM‐t1. The experiment in a line: Antitrypanosomal Cell-TiterGlo assay, T. equiperdum. Type of series: cell-based, Trypanosoma equiperdum. As to conditions: read-out: Antitrypomastigote activity IC50 ± SD.
The subject of series [8] is Leishmania donovani strain 9515 promastigotes. The experiment in a line: Antipromastigote resazurin assay, L. donovani. As to conditions: read-out: Antipromastigote activity IC50. Type of series: cell-based. The gist of the method: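 L. donovani strain 9515 (MHOM/IN/95/9515) promastigotes were kept at 26°C in supplemented M199 with 10% FBS, pH 7.3–7.4. Log-phase cells were seeded at 1.25 × 10^6 cells/mL with seven two-fold dilutions of test compound. […] After 48 h at 26°C, 0.01% resazurin in PBS was added for 24 h in the dark. IC50 came from absorbance.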

Series [9] deals with Leishmania donovani strain 9515 intramacrophage amastigotes. The experiment in a line: Intramacrophage antileishmanial assay. The class given is cell-based.
In series [10] the test system is L. major strain NIH S promastigotes. The experiment in a line: Antipromastigote resazurin assay, L. major. Type of series: cell-based. As to conditions: Leishmania major, read-out: Antipromastigote activity IC50.
Series [11] relates to L. major strain NIH S intramacrophage amastigotes. The experiment in a line: Intramacrophage antileishmanial assay. As to conditions: Leishmania major. The class given is cell-based.
Series [12] concerns human colorectal adenocarcinoma (CaCO2) cells. As to conditions: ref Tshiluka et al. [2023]; Tshiluka et al. [2025]; cited from earlier work.
The mark [13] stands for this setting: 24 h, read-out: Static anti‐amastigote activity IC50.
[14] abbreviates: 72 h, read-out: Cidal anti‐amastigote activity IC50.

In the case of `CC[C@H]1CN2CCc3cc(OC)c(OC)cc3[C@@H]2C[C@@H]1C[C@H]1NCCc2cc(OC)c(OC)cc21` [Em, Emetine], in series [1], the CC50 at 72 h was found to be 80 ± 9 nM.
The molecule `Cc1ccc(C(=O)Nc2ccc(S(=O)(=O)O)c3cc(S(=O)(=O)O)cc(S(=O)(=O)O)c23)cc1NC(=O)c1cccc(NC(=O)Nc2cccc(C(=O)Nc3cc(C(=O)Nc4ccc(S(=O)(=O)O)c5cc(S(=O)(=O)O)cc(S(=O)(=O)O)c45)ccc3C)c2)c1` [Suramin, suramin] gave a half-maximal cytotoxic concentration (CC50) at 72 h in [2] of more than 70000 nM. Moreover, the IC50 in [3] (Trypanosoma brucei, 72 h) is 70 ± 20 nM.
For `N=C(N)c1ccc(N=NNc2ccc(C(=N)N)cc2)cc1` [Diminazene aceturate, diminazene aceturate], the CC50 in series [4] is more than 355000 nM. In addition, the IC50 in series [5] was 11 nM; in series [3] (Tbb GuTat3.1, 72 h), 68 nM; in series [6] (Tc IL3000, 72 h), 90 nM; in series [7] (Teq IVM‐t1, 72 h), 22 ± 2 nM.
Molecule `CCC[C@H](NC(=O)CN1C(=O)SC(=Cc2ccc3c(c2)OCO3)C1=O)C(=O)OCC` [Compound 8, Ethyl {2-[5-(benzo[d] [1,3]dioxol-5-ylmethylene)-2,4-dioxothiazolidin-3-yl]acetyl}norvalinate] registered a CC50 at 72 h in [2] of 97100 ± 9300 nM. Further, the IC50 in [8] was 85860 ± 390 nM; in series [9] (setting [13]) it was more than 10000 nM; in series [9] (setting [14]) it was more than 10000 nM; in series [10], more than 100000 nM; in series [11] (setting [13]), more than 10000 nM; in [11] (setting [14]), more than 10000 nM. In addition, the IC50 was more than 58000 nM in series [3] (Trypanosoma brucei, 72 h); more than 58000 nM in series [6] (Trypanosoma congolense, 72 h); more than 58000 nM in [7] (Trypanosoma equiperdum, 72 h). Further, the “Toxicity on CaCO2 (Caco‐2) cells in words” value in series [12] is “reduced cell viability”.
`C[C@@H]1[C@H](O)[C@@H](C)/C=C/C=C/C=C/C=C/C=C/C=C/C=C/[C@H](O[C@@H]2O[C@H](C)[C@@H](O)[C@H](N)[C@@H]2O)C[C@@H]2O[C@](O)(C[C@@H](O)C[C@@H](O)[C@H](O)CC[C@@H](O)C[C@@H](O)CC(=O)O[C@H]1C)C[C@H](O)[C@H]2C(=O)O` [AMB, Amphotericin B]: the figures for the IC50 in [8] and in series [9] (setting [13]) were 20 ± 9 nM and 50 nM, respectively.

One may read the CC50 as the concentration that lowers cell viability or growth by half. By IC50 is commonly meant the midpoint of a concentration-inhibition curve.
